# Several values for one entry are separate records, joined by “and”; a condition that tells them apart may be missing. Equal entries are not always repeated.
# Test system: U2OS
# Test: Multiplex assay against U2OS
# Format: toxicity, cell-based
# Conditions: human
# How it was run: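 Tubulin, mitochondrial-mass and membrane-permeability phenotypes are per cents of healthy-nucleus cells. Cells were gated by CellPathfinder machine learning into Hoechst high-intensity objects or normal cells, normal cells into healthy, pyknosed or fragmented nuclei, and pyknosed cells into mitotic or apoptotic. Before that, live cells stained at seeding with Hoechst33342, BioTracker Green Microtubule Cytoskeleton Dye, MitoTracker Red and Annexin V Alexa Fluor 680 were imaged on a CQ1 microscope at 37°C and 5% CO2 after compound addition.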
# [1] = 12 h, 1 µM, compound concentration 1 uM
# [2] = 12 h, 10 µM, compound concentration 10 uM
# [3] = 24 h, 1 µM, compound concentration 1 uM
# [4] = 24 h, 10 µM, compound concentration 10 uM
# [5] = 48 h, 1 µM, compound concentration 1 uM
# [6] = 48 h, 10 µM, compound concentration 10 uM
compound,measurement,setting,value
CC(C)[C@H](C(=O)Nc1ccc(C(=O)NO)cc1)c1ccccc1 [AR-42],Population Apoptotic (%),[1],27.71% and 34.88%
same,Population Fragmented Nuclei (%),[1],2.59% and 3.95%
same,Population Healthy Nuclei (%),[1],77.88% and 71.75%
same,Population Hoechst High Intensity Objects (%),[1],0%
same,Population Membrane Permeable-Phenotype (%),[1],0.6% and 1.57%
same,Population Mitochondria Different-Phenotype (%),[1],0.3% and 7.87%
same,Population Mitotic Cells (%),[1],72.29% and 65.12%
same,Population Normal (%),[1],100%
same,Population Pyknosed Nuclei (%),[1],19.53% and 24.29%
same,Population Tubulin-Different-Phenotype (%),[1],0.6% and 0%
same,Total Cell Count,[1],425 and 177
same,Population Apoptotic (%),[2],22.08% and 11.11%
same,Population Fragmented Nuclei (%),[2],2.31% and 1.96%
same,Population Healthy Nuclei (%),[2],75.5% and 80.39%
same,Population Hoechst High Intensity Objects (%),[2],0%
same,Population Membrane Permeable-Phenotype (%),[2],0.38% and 3.25%
same,Population Mitochondria Different-Phenotype (%),[2],0% and 2.44%
same,Population Mitotic Cells (%),[2],77.92% and 88.89%
same,Population Normal (%),[2],100%
same,Population Pyknosed Nuclei (%),[2],22.19% and 17.65%
same,Population Tubulin-Different-Phenotype (%),[2],0.76% and 0.81%
same,Total Cell Count,[2],347 and 153
same,Population Apoptotic (%),[3],34.74% and 52.56%
same,Population Fragmented Nuclei (%),[3],5.86% and 12.17%
same,Population Healthy Nuclei (%),[3],51.35% and 46.56%
same,Population Hoechst High Intensity Objects (%),[3],0%
same,Population Membrane Permeable-Phenotype (%),[3],1.75% and 5.68%
same,Population Mitochondria Different-Phenotype (%),[3],0% and 5.68%
same,Population Mitotic Cells (%),[3],65.26% and 47.44%
same,Population Normal (%),[3],100%
same,Population Pyknosed Nuclei (%),[3],42.79% and 41.27%
same,Population Tubulin-Different-Phenotype (%),[3],4.82% and 3.41%
same,Total Cell Count,[3],444 and 189
same,Population Apoptotic (%),[4],38.59% and 30.67%
same,Population Fragmented Nuclei (%),[4],5.97% and 3.36%
same,Population Healthy Nuclei (%),[4],39.1% and 46.31%
same,Population Hoechst High Intensity Objects (%),[4],0%
same,Population Membrane Permeable-Phenotype (%),[4],3.82% and 5.8%
same,Population Mitochondria Different-Phenotype (%),[4],0% and 2.9%
same,Population Mitotic Cells (%),[4],61.41% and 69.33%
same,Population Normal (%),[4],100%
same,Population Pyknosed Nuclei (%),[4],54.93% and 50.34%
same,Population Tubulin-Different-Phenotype (%),[4],6.87% and 8.7%
same,Total Cell Count,[4],335 and 149
same,Population Apoptotic (%),[5],73.08% and 85.05%
same,Population Fragmented Nuclei (%),[5],10.42% and 6.52%
same,Population Healthy Nuclei (%),[5],25.06% and 35.33%
same,Population Hoechst High Intensity Objects (%),[5],0.25% and 0%
same,Population Membrane Permeable-Phenotype (%),[5],14.85% and 23.08%
same,Population Mitochondria Different-Phenotype (%),[5],0% and 10.77%
same,Population Mitotic Cells (%),[5],26.92% and 14.95%
same,Population Normal (%),[5],99.75% and 100%
same,Population Pyknosed Nuclei (%),[5],64.52% and 58.15%
same,Population Tubulin-Different-Phenotype (%),[5],30.69% and 30.77%
same,Total Cell Count,[5],404 and 184
same,Population Apoptotic (%),[6],83.05% and 91.57%
same,Population Fragmented Nuclei (%),[6],2.34% and 3.4%
same,Population Healthy Nuclei (%),[6],38.46% and 40.14%
same,Population Hoechst High Intensity Objects (%),[6],0% and 0.68%
same,Population Membrane Permeable-Phenotype (%),[6],18.26% and 44.07%
same,Population Mitochondria Different-Phenotype (%),[6],0% and 1.69%
same,Population Mitotic Cells (%),[6],16.95% and 8.43%
same,Population Normal (%),[6],100% and 99.32%
same,Population Pyknosed Nuclei (%),[6],59.2% and 56.46%
same,Population Tubulin-Different-Phenotype (%),[6],34.78% and 18.64%
same,Total Cell Count,[6],299 and 148
O=C(Nc1c[nH]nc1-c1nc2cc(CN3CCOCC3)ccc2[nH]1)NC1CC1 [AT-9283],Population Apoptotic (%),[1],27.91% and 52.63%
same,Population Fragmented Nuclei (%),[1],2.75% and 2.61%
same,Population Healthy Nuclei (%),[1],85.4% and 84.97%
same,Population Hoechst High Intensity Objects (%),[1],0%
same,Population Membrane Permeable-Phenotype (%),[1],0.65% and 3.85%
same,Population Mitochondria Different-Phenotype (%),[1],0.32% and 9.23%
same,Population Mitotic Cells (%),[1],72.09% and 47.37%
same,Population Normal (%),[1],100%
same,Population Pyknosed Nuclei (%),[1],11.85% and 12.42%
same,Population Tubulin-Different-Phenotype (%),[1],1.29% and 0%
same,Total Cell Count,[1],363 and 153
same,Population Apoptotic (%),[2],43% and 36.73%
same,Population Fragmented Nuclei (%),[2],6.56% and 13.38%
same,Population Healthy Nuclei (%),[2],60.66% and 52.11%
same,Population Hoechst High Intensity Objects (%),[2],0% and 0.7%
same,Population Membrane Permeable-Phenotype (%),[2],1.62% and 5.41%
same,Population Mitochondria Different-Phenotype (%),[2],0% and 14.86%
same,Population Mitotic Cells (%),[2],57% and 63.27%
same,Population Normal (%),[2],100% and 99.3%
same,Population Pyknosed Nuclei (%),[2],32.79% and 34.51%
same,Population Tubulin-Different-Phenotype (%),[2],2.16% and 2.7%
same,Total Cell Count,[2],305 and 143
same,Population Apoptotic (%),[3],38.27% and 55.56%
same,Population Fragmented Nuclei (%),[3],5.31% and 3.57%
same,Population Healthy Nuclei (%),[3],73.21% and 75%
same,Population Hoechst High Intensity Objects (%),[3],0%
same,Population Membrane Permeable-Phenotype (%),[3],0.72% and 3.17%
same,Population Mitochondria Different-Phenotype (%),[3],0% and 7.94%
same,Population Mitotic Cells (%),[3],61.73% and 44.44%
same,Population Normal (%),[3],100%
same,Population Pyknosed Nuclei (%),[3],21.49% and 21.43%
same,Population Tubulin-Different-Phenotype (%),[3],1.81% and 0%
same,Total Cell Count,[3],377 and 168
same,Population Apoptotic (%),[4],50.29% and 58.51%
same,Population Fragmented Nuclei (%),[4],11.38% and 13.89%
same,Population Healthy Nuclei (%),[4],28.28% and 20.83%
same,Population Hoechst High Intensity Objects (%),[4],0.34% and 1.37%
same,Population Membrane Permeable-Phenotype (%),[4],4.88% and 10%
same,Population Mitochondria Different-Phenotype (%),[4],0% and 10%
same,Population Mitotic Cells (%),[4],49.71% and 41.49%
same,Population Normal (%),[4],99.66% and 98.63%
same,Population Pyknosed Nuclei (%),[4],60.34% and 65.28%
same,Population Tubulin-Different-Phenotype (%),[4],10.98% and 3.33%
same,Total Cell Count,[4],291 and 146
same,Population Apoptotic (%),[5],55.84% and 65.43%
same,Population Fragmented Nuclei (%),[5],5.53% and 3.43%
same,Population Healthy Nuclei (%),[5],57.45% and 50.29%
same,Population Hoechst High Intensity Objects (%),[5],0.24% and 0.57%
same,Population Membrane Permeable-Phenotype (%),[5],4.6% and 11.36%
same,Population Mitotic Cells (%),[5],44.16% and 34.57%
same,Population Normal (%),[5],99.76% and 99.43%
same,Population Pyknosed Nuclei (%),[5],37.02% and 46.29%
same,Population Tubulin-Different-Phenotype (%),[5],11.3% and 13.64%
same,Total Cell Count,[5],417 and 176
same,Population Apoptotic (%),[6],69.51% and 86%
same,Population Fragmented Nuclei (%),[6],9.83% and 10.61%
same,Population Healthy Nuclei (%),[6],14.58% and 13.64%
same,Population Hoechst High Intensity Objects (%),[6],0.34% and 0%
same,Population Membrane Permeable-Phenotype (%),[6],27.91% and 11.11%
same,Population Mitochondria Different-Phenotype (%),[6],0% and 5.56%
same,Population Mitotic Cells (%),[6],30.49% and 14%
same,Population Normal (%),[6],99.66% and 100%
same,Population Pyknosed Nuclei (%),[6],75.59% and 75.76%
same,Population Tubulin-Different-Phenotype (%),[6],58.14% and 50%
same,Total Cell Count,[6],296 and 132
CC(C)C[C@H](CO)Nc1nc(S[C@@H](C)c2ccccc2)nc2nc(N)sc12 [AZD-8797],Population Apoptotic (%),[1],83% and 100%
same,Population Fragmented Nuclei (%),[1],20% and 12%
same,Population Healthy Nuclei (%),[1],65% and 82%
same,Population Hoechst High Intensity Objects (%),[1],3% and 0%
same,Population Membrane Permeable-Phenotype (%),[1],5%
same,Population Mitochondria Different-Phenotype (%),[1],1% and 5%
same,Population Mitotic Cells (%),[1],16% and 0%
same,Population Normal (%),[1],96% and 100%
same,Population Pyknosed Nuclei (%),[1],14% and 5%
same,Population Tubulin-Different-Phenotype (%),[1],2% and 3%
same,Total Cell Count,[1],177 and 95
same,Population Apoptotic (%),[2],63% and 78%
same,Population Fragmented Nuclei (%),[2],21% and 9%
same,Population Healthy Nuclei (%),[2],56% and 79%
same,Population Hoechst High Intensity Objects (%),[2],4% and 2%
same,Population Membrane Permeable-Phenotype (%),[2],30% and 10%
same,Population Mitochondria Different-Phenotype (%),[2],12% and 16%
same,Population Mitotic Cells (%),[2],36% and 21%
same,Population Normal (%),[2],95% and 97%
same,Population Pyknosed Nuclei (%),[2],22% and 10%
same,Total Cell Count,[2],222 and 135
same,Population Apoptotic (%),[3],81% and 83%
same,Population Fragmented Nuclei (%),[3],20% and 17%
same,Population Healthy Nuclei (%),[3],68% and 77%
same,Population Hoechst High Intensity Objects (%),[3],1% and 0%
same,Population Membrane Permeable-Phenotype (%),[3],2% and 4%
same,Population Mitochondria Different-Phenotype (%),[3],0% and 2%
same,Population Mitotic Cells (%),[3],18% and 16%
same,Population Normal (%),[3],98% and 100%
same,Population Pyknosed Nuclei (%),[3],10% and 4%
same,Population Tubulin-Different-Phenotype (%),[3],2% and 3%
same,Total Cell Count,[3],219 and 121
same,Population Apoptotic (%),[4],76% and 100%
same,Population Fragmented Nuclei (%),[4],20% and 7%
same,Population Healthy Nuclei (%),[4],58% and 86%
same,Population Hoechst High Intensity Objects (%),[4],3% and 1%
same,Population Membrane Permeable-Phenotype (%),[4],22% and 9%
same,Population Mitochondria Different-Phenotype (%),[4],12%
same,Population Mitotic Cells (%),[4],24% and 0%
same,Population Normal (%),[4],96% and 98%
same,Population Tubulin-Different-Phenotype (%),[4],13% and 6%
same,Total Cell Count,[4],245 and 156
same,Population Apoptotic (%),[5],94% and 100%
same,Population Fragmented Nuclei (%),[5],18% and 15%
same,Population Healthy Nuclei (%),[5],69% and 77%
same,Population Hoechst High Intensity Objects (%),[5],2%
same,Population Membrane Permeable-Phenotype (%),[5],6% and 2%
same,Population Mitochondria Different-Phenotype (%),[5],0% and 2%
same,Population Mitotic Cells (%),[5],5% and 0%
same,Population Normal (%),[5],97%
same,Population Pyknosed Nuclei (%),[5],11% and 6%
same,Population Tubulin-Different-Phenotype (%),[5],2%
same,Total Cell Count,[5],352 and 181
same,Population Apoptotic (%),[6],90% and 96%
same,Population Fragmented Nuclei (%),[6],26% and 12%
same,Population Healthy Nuclei (%),[6],54% and 74%
same,Population Hoechst High Intensity Objects (%),[6],4% and 3%
same,Population Membrane Permeable-Phenotype (%),[6],20% and 11%
same,Population Mitochondria Different-Phenotype (%),[6],10% and 5%
same,Population Mitotic Cells (%),[6],9% and 3%
same,Population Normal (%),[6],95% and 96%
same,Population Pyknosed Nuclei (%),[6],19% and 12%
same,Population Tubulin-Different-Phenotype (%),[6],14% and 4%
same,Total Cell Count,[6],296 and 218
